Published values pooled from the literature.
Each line is one published result; the experiments were not run side by side.
CYP2E1: Cytochrome P450 2E1 (CYP2E1, Homo sapiens, UniProt P05181)

O=C(CCCCCCC(=O)Nc1ccc(CC[18F])cc1)NO — tracer uptake (male nude mouse, stomach; intravenous, 1 h, tumour-bearing): 1.5 %ID/g
CCN(CC)C(=O)[C@@]1(c2ccccc2)C[C@H]1CN — Cmax (male cynomolgus monkey, plasma; oral, 30 mg/kg): 5020 ng/mL
Nc1ccc(C=Cc2ccc([125I])cc2)cc1 — tracer uptake (Swiss mouse, brain; intravenous, 5 µCi, 2 min): 2.29 %ID/g
CC1COc2ccccc2N1C(=O)C(Cl)Cl (centres unmarked) — microsomal CLint (metabolic stability; female monkey, liver microsomes; 5 µM, pH 7.4): 1400 µL/min/mg
CN(C)C(=O)CN1C(=O)Cc2c([nH]c3ccc(Br)cc23)-c2ccc(Cl)cc21 — CC50 (J774; cell growth or viability, WST-1; 24 h): ≥ 100 µM
CCN(CC)C(=S)S — inhibition (CYP2E1; enzyme activity, inhibitor; human, liver microsomes; 50 µM): 75%
CN(C(=O)n1cnc(-c2ccc[n+]([O-])c2)c1)C1CCCCC1 — Cmax (male cynomolgus monkey, plasma; oral, 0.1 mg/kg): 37.1 ng/mL
O=c1[nH]c2sc3c(c2c(=O)n1O)CCN(Cc1ccccc1)C3 — viability (HFF; cell growth or viability, MTS; 10 µM, 7 days): 104%
O=C(CN1C(=O)Cc2c([nH]c3ccc(Br)cc23)-c2ccc(Cl)cc21)N1CCCC1 — CC50 (J774; cell growth or viability, WST-1; 24 h): ≤ 100 µM
O=c1[nH]c2scc(-c3ccccc3)c2c(=O)n1O — viability (HFF; cell growth or viability, MTS; 10 µM, 7 days): 90%
Cn1ccc(COc2cnc(C(N)=O)cc2-c2ccc(O[11CH3])cc2F)n1 — tracer uptake (male mouse, lung; intravenous, 2.5 MBq, 5 min): 2.61 %ID/g
O=c1[nH]c2c(-c3ccccc3)csc2c(=O)n1O — viability (HFF; cell growth or viability, MTS; 10 µM, 7 days): 130%
Nn1nnc2ccccc21 — IC50 (CYP2E1; enzyme activity, inhibitor, HPLC): 37.7 µM
O=c1[nH]c2cc(-c3ccc(F)cc3)sc2c(=O)n1O — viability (HFF; cell growth or viability, MTS; 10 µM, 7 days): 61%
O=C(CN1C(=O)Cc2c([nH]c3ccc(Br)cc23)-c2ccc(Cl)cc21)N1CCOCC1 — CC50 (J774; cell growth or viability, WST-1; 24 h): ≤ 10 µM
O=c1[nH]c2sc(-c3ccc(F)cc3)cc2c(=O)n1O — viability (HFF; cell growth or viability, MTS; 10 µM, 7 days): 112%
CC(C)(C)NC(=O)CN1C(=O)Cc2c([nH]c3ccc(Br)cc23)-c2ccc(Cl)cc21 — CC50 (J774; cell growth or viability, WST-1; 24 h): ≥ 100 µM
